Data published in ChEMBL document CHEMBL4308847, “Discovery, Structure-Activity Relationship, and Biological Characterization of a Novel Series of 6-((1 H-Pyrazolo[4,3- b]pyridin-3-yl)amino)-benzo[ d]isothiazole-3-carboxamides as Positive Allosteric Modulators of the Metabotropic Glutamate Receptor 4 (mGlu4)” (J Med Chem, 2018).

Experiments:
[1] = target: T1, Metabotropic glutamate receptor 4 (Homo sapiens, UniProt Q14833); experiment: (§1) Positive allosteric modulation of human mGlu4 receptor expressed in CHO cells co-expressing Gqi5 assessed as increase in glutamate-induced calcium mobilization preincubated for 142 secs followed by EC20 glutamate addition and subsequent EC80 glutamate addition after 147 secs by Fluo-4-AM dye based fluorescence assay; format: functional, cell-based
In short: (§2)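 CHO cells expressing human mGlu4 and Gqi5, plated at 30,000 cells/well and grown overnight at 37 °C, 5% CO2. Cells were loaded with 1 μM Fluo-4 AM for 45 min at 37 °C in HBSS/20 mM HEPES/2.5 mM probenecid. Compounds were run as 10-point, 1:3 dilution series. After 142 s, EC20 glutamate was added; 147 s later, EC80 glutamate. Fluorescence was normalized to the maximal glutamate response. EC50 and %Glu Max were fitted by four-parameter logistic, with maximum normalized to PHCCC.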

[2] = target: T1, Metabotropic glutamate receptor 4; experiment: as §1, with “measured” for “subsequent EC80 glutamate addition”, “assay relative to control” for “assay”; format: functional, cell-based; in short: as §2
[3] = Fraction unbound in rat plasma after 4 hrs by equilibrium dialysis method; format: ADME, cell-free
[4] = Fraction unbound in human plasma after 4 hrs by equilibrium dialysis method; format: ADME, cell-free
[5] = Intrinsic clearance in rat liver microsomes at 1 uM preincubated for 5 mins followed by NADPH addition measured up to 45 mins by LC-MS/MS analysis; format: ADME, Microsome; details: read-out: CLH
In short: (§3)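 Intrinsic and predicted hepatic clearance derived from liver microsome incubations.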

[6] = Intrinsic clearance in human liver microsomes at 1 uM preincubated for 5 mins followed by NADPH addition measured up to 45 mins by LC-MS/MS analysis; format: ADME, Microsome; details: read-out: CLH; in short: as §3
Cytochrome P450 1A2 = target: T2, Cytochrome P450 1A2 (Homo sapiens, UniProt P05177); experiment: Inhibition of CYP1A2 in human liver microsomes using phenacetin as substrate preincubated for 15 mins followed by substrate addition and measured after 8 mins by LC-MS/MS analysis; format: ADME
T2 sequence (P05177 whole entry): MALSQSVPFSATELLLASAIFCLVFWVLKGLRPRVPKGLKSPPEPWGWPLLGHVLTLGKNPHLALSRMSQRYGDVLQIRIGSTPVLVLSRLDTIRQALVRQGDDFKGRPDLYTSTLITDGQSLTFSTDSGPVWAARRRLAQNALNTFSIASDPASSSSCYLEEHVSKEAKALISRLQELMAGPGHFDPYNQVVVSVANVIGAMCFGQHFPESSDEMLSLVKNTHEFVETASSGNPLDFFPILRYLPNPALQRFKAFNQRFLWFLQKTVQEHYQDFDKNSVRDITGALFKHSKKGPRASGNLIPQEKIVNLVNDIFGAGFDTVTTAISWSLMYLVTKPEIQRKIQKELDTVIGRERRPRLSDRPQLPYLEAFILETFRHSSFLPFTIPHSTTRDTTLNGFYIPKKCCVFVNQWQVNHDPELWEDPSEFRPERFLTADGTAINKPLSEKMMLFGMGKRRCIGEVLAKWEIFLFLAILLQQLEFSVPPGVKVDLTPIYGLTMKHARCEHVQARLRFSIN
In short: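 IC50 for CYP1A2 inhibition determined in human liver microsomes using specific probe substrate-metabolite pairs.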

[7] = target: Metabotropic glutamate receptor 4 (Rattus norvegicus) (UniProt P31423); experiment: Positive allosteric modulation of rat mGlu4 receptor expressed in HEK cells co-expressing GIRK1/2 assessed as increase in glutamate-induced thallium flux preincubated for 140 secs followed by glutamate addition and measured after 2.5 mins by FluoZin-2-AM dye based fluorescence assay relative to control; format: cell-based
In short: (§4)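 HEK cells co-expressing rat mGlu4 and GIRK1/2 were loaded for 1 h at room temperature with FluoZin-2 AM (330 nM final) in HBSS/20 mM HEPES pH 7.4. Compound was incubated 140 s, then thallium buffer with or without agonist was added. Reading continued for 2.5 min at room temperature. Potency was fitted by four-parameter logistic.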

[8] = target: Metabotropic glutamate receptor 4 (Rattus norvegicus, UniProt P31423); experiment: Positive allosteric modulation of rat mGlu4 receptor expressed in HEK cells co-expressing GIRK1/2 assessed as increase in glutamate-induced thallium flux preincubated for 140 secs followed by glutamate addition and measured after 2.5 mins by FluoZin-2-AM dye based fluorescence assay; format: cell-based; in short: as §4
[9] = Clearance in rat administered as iv cassette dose; format: ADME, organism-based; details: in vivo
In short: (§5)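 IV cassette in male Sprague-Dawley rats (~300 g, n = 1 per experiment), cannulated in carotid artery and jugular vein and acclimated about one week. Plasma clearance, Vss, t1/2 and MRT were derived.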

[10] = Half life in rat administered as iv cassette dose; format: ADME, organism-based; details: in vivo; in short: as §5

T1 sequence (Q14833 whole entry): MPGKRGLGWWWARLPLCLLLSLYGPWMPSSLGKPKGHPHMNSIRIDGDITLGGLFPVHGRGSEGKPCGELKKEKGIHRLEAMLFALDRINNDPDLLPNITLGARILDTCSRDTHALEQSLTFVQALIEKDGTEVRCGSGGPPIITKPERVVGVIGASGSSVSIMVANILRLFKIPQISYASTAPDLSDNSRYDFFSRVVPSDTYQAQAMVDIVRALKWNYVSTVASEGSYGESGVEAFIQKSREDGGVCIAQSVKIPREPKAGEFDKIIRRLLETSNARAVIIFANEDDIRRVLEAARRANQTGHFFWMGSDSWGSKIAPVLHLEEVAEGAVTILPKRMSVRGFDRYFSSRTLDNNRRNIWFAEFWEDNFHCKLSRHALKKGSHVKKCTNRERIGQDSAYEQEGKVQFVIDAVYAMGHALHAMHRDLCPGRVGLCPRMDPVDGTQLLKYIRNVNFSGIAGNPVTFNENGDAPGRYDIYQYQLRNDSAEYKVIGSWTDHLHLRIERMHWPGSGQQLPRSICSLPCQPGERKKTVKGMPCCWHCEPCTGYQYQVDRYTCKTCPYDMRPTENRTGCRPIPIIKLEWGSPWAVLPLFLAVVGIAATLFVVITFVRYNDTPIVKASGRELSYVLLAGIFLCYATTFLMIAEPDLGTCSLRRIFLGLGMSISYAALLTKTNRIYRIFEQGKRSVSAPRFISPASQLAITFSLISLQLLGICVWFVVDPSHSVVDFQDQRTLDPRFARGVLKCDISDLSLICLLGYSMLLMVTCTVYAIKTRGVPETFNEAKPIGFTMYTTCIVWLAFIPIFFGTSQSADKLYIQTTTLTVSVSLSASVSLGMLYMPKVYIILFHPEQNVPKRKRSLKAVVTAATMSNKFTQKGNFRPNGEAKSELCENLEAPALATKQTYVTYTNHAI
Metabotropic glutamate receptor 4 (Rattus norvegicus), sequence (P31423 whole entry): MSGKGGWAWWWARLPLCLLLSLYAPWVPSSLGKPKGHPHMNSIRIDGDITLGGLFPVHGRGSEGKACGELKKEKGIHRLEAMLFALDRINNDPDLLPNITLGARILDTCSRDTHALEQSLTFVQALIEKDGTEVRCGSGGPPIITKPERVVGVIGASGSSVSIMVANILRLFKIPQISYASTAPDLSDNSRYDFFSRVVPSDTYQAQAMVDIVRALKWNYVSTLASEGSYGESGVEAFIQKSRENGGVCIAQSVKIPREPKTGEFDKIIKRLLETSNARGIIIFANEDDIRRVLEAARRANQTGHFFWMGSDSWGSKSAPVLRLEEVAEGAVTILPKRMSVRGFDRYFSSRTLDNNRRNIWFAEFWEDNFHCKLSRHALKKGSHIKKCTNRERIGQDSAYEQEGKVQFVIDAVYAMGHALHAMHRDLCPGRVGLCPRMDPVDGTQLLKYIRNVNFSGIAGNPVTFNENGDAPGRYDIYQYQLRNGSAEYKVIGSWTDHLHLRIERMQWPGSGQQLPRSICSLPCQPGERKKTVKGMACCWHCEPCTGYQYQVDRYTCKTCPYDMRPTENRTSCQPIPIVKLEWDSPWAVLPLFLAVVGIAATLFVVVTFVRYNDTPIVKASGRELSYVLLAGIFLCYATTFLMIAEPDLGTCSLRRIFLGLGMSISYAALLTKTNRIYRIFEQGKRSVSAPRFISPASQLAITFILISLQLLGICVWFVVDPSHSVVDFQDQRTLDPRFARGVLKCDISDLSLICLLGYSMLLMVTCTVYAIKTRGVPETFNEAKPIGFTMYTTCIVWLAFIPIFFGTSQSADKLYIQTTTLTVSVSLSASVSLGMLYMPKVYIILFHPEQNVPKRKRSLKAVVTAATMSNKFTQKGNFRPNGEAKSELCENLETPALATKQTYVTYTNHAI
Metabotropic glutamate receptor 4 (Rattus norvegicus, UniProt P31423), sequence (P31423 whole entry): as above

EC50 [1] [nM] | %max [2] [%] | fraction unbound at 4 h [3] | fraction unbound at 4 h [4] | CLint scaled at 1 µM [5] [mL/min/kg] | CLint scaled at 1 µM [6] [mL/min/kg] | IC50 (Cytochrome P450 1A2) [nM] | %max [7] [%] | EC50 [8] [nM] | clearance [9] [mL/min/kg] | half-life [10] [h] | Fu ([3]; 4 h) | Fu ([4]; 4 h) | Compound
708 | 102 | – | – | – | – | – | – | – | – | – | – | – | c1cnc2c(Nc3ccc4c(C5CCC5)noc4c3)n[nH]c2n1
2400 | 60 | – | – | – | – | – | – | – | – | – | – | – | c1cnc2[nH]nc(Nc3ccc4c(C5CCCC5)noc4c3)c2c1
324 | 44 | 0.034 | 0.013 | 229 | 60 | – | – | – | – | – | – | – | CC1CN(C(=O)c2nsc3cc(Nc4n[nH]c5cccnc45)ccc23)CC(C)O1 (stereo not given)
851 | 88 | 0.016 | 0.026 | 1220 | 83.2 | 1800 | – | – | – | – | – | – | c1cnc2c(Nc3ccc4c(C5CCC5)noc4c3)n[nH]c2c1
324 | 64 | – | – | – | – | – | – | – | – | – | – | – | CC(C)(C)c1nsc2cc(Nc3n[nH]c4cccnc34)ccc12
> 10000 | 54 | – | – | – | – | – | – | – | – | – | – | – | CCc1noc2ccc(Nc3n[nH]c4ncccc34)cc12
1860 | 86 | – | – | – | – | – | – | – | – | – | – | – | Cc1noc2cc(Nc3n[nH]c4cccnc34)ccc12
2820 | 84 | – | – | – | – | – | – | – | – | – | – | – | CC(C)(C)Cc1noc2cc(Nc3n[nH]c4ncccc34)ccc12
105 | 54 | 0.011 | 0.013 | 189 | 40.2 | > 30000 | 112 | 158 | – | – | – | – | CC(C)(C)Cc1nsc2cc(Nc3n[nH]c4nccnc34)cnc12
269 | 70 | – | – | – | – | – | – | – | – | – | – | – | CC(C)(C)Cc1nsc2cc(Nc3n[nH]c4cccnc34)ccc12
129 | 92 | 0.019 | 0.009 | 488 | 84.2 | 1000 | – | – | – | – | – | – | CCC(CC)c1noc2cc(Nc3n[nH]c4cccnc34)ccc12
678 | 58.8 | 0.017 | 0.003 | 11 | 24.6 | 500 | 83.8 | 1600 | 27.8 | 1.51 | – | – | CC(F)(F)c1noc2cc(Nc3n[nH]c4cccnc34)ccc12
75.9 | 91 | 0.058 | 0.062 | 31.8 | 14.8 | < 100 | 105 | 95.5 | – | – | – | – | Cc1noc2ccc(Nc3n[nH]c4cccnc34)cc12
98 | 106 | – | – | – | – | – | – | – | – | – | – | – | CCC(CC)c1noc2cc(Nc3n[nH]c4nccnc34)ccc12
68 | 73 | 0.008 | 0.012 | 59.4 | 41.2 | 700 | – | – | – | – | – | – | c1cnc2c(Nc3ccc4c(C5CC5)nsc4c3)n[nH]c2n1
74 | 51 | 0.016 | 0.006 | 277 | 24.7 | 22100 | – | – | – | – | – | – | CC(C)(C)Cc1nsc2cc(Nc3n[nH]c4cccnc34)cnc12
575 | 23 | – | – | – | – | – | – | – | – | – | – | – | CC(C)c1noc2cc(Nc3n[nH]c4cccnc34)ccc12
813 | 53 | – | – | – | – | – | – | – | – | – | – | – | CC(C)Cc1noc2cc(Nc3n[nH]c4cccnc34)ccc12
759 | 74 | – | – | – | – | – | – | – | – | – | – | – | CC(C)(C)Cc1nsc2cc(Nc3n[nH]c4ncccc34)ccc12

EC50 [1] [nM] | %max [2] [%] | fraction unbound at 4 h [3] | fraction unbound at 4 h [4] | CLint scaled at 1 µM [5] [mL/min/kg] | CLint scaled at 1 µM [6] [mL/min/kg] | IC50 (Cytochrome P450 1A2) [nM] | %max [7] [%] | EC50 [8] [nM] | clearance [9] [mL/min/kg] | half-life [10] [h] | Fu ([3]; 4 h) | Fu ([4]; 4 h) | Compound
275 | 62 | 0.059 | 0.077 | 172 | 44.3 | – | – | – | – | – | – | – | O=C(c1nsc2cc(Nc3n[nH]c4cccnc34)ccc12)N1CCOCC1
– | 111 | – | – | – | – | – | – | – | – | – | – | – | O=C(C1CC1)N1CCC(c2nsc3cc(Nc4n[nH]c5cccnc45)ccc23)CC1
447 | 63 | – | – | – | – | – | – | – | – | – | – | – | CC1CC(C)CN(C(=O)c2nsc3cc(Nc4n[nH]c5cccnc45)ccc23)C1 (stereo not given)
1050 | 98 | – | – | – | – | – | – | – | – | – | – | – | CC(C)(O)c1nsc2cc(Nc3n[nH]c4cccnc34)ccc12
– | 84 | – | – | 1080 | 27.5 | > 30000 | – | – | – | – | Nd(Unstable) | Nd(Unstable) | FC1(F)CCN(Cc2nsc3cc(Nc4n[nH]c5cccnc45)cnc23)CC1
1350 | 72 | 0.037 | 0.027 | 204 | 69.9 | < 100 | – | – | – | – | – | – | CCc1noc2cc(Nc3n[nH]c4cccnc34)ccc12
1300 | 68.9 | 0.022 | 0.016 | 86.9 | 7.3 | 1100 | 84.8 | 542 | 43.2 | 1.33 | – | – | CC(C)(C)Cc1noc2cc(Nc3n[nH]c4cccnc34)ccc12
794 | 50 | – | – | – | – | – | – | – | – | – | – | – | FC(F)(F)c1nsc2cc(Nc3n[nH]c4ncccc34)ccc12
102 | 57 | – | – | – | – | – | – | – | – | – | – | – | CCc1nsc2cc(Nc3n[nH]c4ncccc34)ccc12
219 | 54 | 0.044 | 0.054 | 39.3 | 23.6 | 500 | 121 | 190 | – | – | – | – | Cc1noc2ccc(Nc3n[nH]c4ncc(F)cc34)cc12
117 | 92 | – | – | – | – | – | – | – | – | – | – | – | CCCC(C)c1noc2cc(Nc3n[nH]c4cccnc34)ccc12 (stereo not given)
525 | 97 | – | – | – | – | – | – | – | – | – | – | – | CCC(CC)c1noc2cc(Nc3n[nH]c4ncccc34)ccc12
398 | 80 | – | – | – | – | – | – | – | – | – | – | – | CC1CCN(C(=O)c2nsc3cc(Nc4n[nH]c5cccnc45)ccc23)CC1
– | 79 | 0.039 | 0.042 | 21 | 15.8 | 21700 | 98.9 | 166 | – | – | – | – | CC(=O)N1CCC(c2nsc3cc(Nc4n[nH]c5cccnc45)ccc23)CC1
331 | 92 | – | – | – | – | – | – | – | – | – | – | – | O=C(c1nsc2cc(Nc3n[nH]c4cccnc34)ccc12)N1CCC(F)(F)C1
40 | 77 | 0.03 | 0.035 | 127 | 35.4 | – | – | – | – | – | – | – | CCc1nsc2cc(Nc3n[nH]c4cccnc34)ccc12
81 | 76 | 0.014 | 0.009 | 176 | 28.9 | 400 | – | – | – | – | – | – | c1cnc2c(Nc3ccc4c(C5CC5)nsc4c3)n[nH]c2c1
723 | 87.6 | 0.007 | 0.01 | 398 | 30.7 | 1200 | 97.9 | 680 | 62.1 | 1.67 | – | – | c1cnc2c(Nc3ccc4c(C5CCCC5)noc4c3)n[nH]c2c1
22.9 | 70 | – | – | – | – | – | – | – | – | – | – | – | Cc1noc2c(F)cc(Nc3n[nH]c4nccnc34)cc12
